Source: ChEMBL document CHEMBL1155349, “Identification of small molecule inhibitors of proline-rich tyrosine kinase 2 (Pyk2) with osteogenic activity in osteoblast cells” (Bioorg Med Chem Lett, 2009)
One block for each molecule: values may come before it.

How the values were obtained:
Focal adhesion kinase 1 = Focal adhesion kinase 1 (Homo sapiens, UniProt Q05397); assay: Inhibition of human FAK by HTRF assay
[1] = target: T1, Protein-tyrosine kinase 2-beta (Homo sapiens, UniProt Q14289); assay: Inhibition of human Pyk2 by HTRF assay
T1 sequence (Q14289 whole entry): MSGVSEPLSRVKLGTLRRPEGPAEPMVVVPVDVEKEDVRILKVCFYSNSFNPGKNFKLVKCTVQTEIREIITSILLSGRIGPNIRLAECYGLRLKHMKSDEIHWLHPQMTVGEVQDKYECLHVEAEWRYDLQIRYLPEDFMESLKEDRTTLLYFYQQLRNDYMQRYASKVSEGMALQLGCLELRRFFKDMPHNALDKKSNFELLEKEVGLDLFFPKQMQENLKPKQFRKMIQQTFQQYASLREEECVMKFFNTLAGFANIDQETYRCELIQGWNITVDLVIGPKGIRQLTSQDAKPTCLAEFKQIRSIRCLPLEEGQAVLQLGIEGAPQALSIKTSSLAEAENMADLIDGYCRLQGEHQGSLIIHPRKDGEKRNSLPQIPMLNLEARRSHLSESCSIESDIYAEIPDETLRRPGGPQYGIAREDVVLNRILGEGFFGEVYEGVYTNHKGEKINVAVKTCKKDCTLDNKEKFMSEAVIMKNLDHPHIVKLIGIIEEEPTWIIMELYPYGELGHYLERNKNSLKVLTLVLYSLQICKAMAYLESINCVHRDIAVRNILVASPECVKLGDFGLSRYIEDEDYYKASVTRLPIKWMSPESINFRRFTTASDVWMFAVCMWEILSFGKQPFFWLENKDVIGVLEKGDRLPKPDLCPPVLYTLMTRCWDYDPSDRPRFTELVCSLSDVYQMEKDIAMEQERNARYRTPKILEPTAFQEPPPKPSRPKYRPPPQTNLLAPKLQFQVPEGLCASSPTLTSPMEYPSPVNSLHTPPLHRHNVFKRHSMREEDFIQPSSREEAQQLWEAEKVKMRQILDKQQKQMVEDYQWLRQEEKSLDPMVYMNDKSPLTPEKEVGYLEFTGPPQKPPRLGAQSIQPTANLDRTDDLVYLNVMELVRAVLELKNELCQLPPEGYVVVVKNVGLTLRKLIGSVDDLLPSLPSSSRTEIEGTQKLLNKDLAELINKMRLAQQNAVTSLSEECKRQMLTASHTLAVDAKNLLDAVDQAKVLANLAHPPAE

[2] = target: T1, Protein-tyrosine kinase 2-beta; assay: Inhibition of human PyK2 Y402 autophosphorylation expressed in 293T cells by immunofluorescence assay; format: cell-based
[3] = target: Protein-tyrosine kinase 2-beta (Mus musculus) (UniProt Q9QVP9); assay: (§1) Inhibition of mouse Pyk2 in […] cells assessed as increase in alkaline phosphatase level; format: cell-based
Sequence of Protein-tyrosine kinase 2-beta (Mus musculus) (Q9QVP9 whole entry, looked up): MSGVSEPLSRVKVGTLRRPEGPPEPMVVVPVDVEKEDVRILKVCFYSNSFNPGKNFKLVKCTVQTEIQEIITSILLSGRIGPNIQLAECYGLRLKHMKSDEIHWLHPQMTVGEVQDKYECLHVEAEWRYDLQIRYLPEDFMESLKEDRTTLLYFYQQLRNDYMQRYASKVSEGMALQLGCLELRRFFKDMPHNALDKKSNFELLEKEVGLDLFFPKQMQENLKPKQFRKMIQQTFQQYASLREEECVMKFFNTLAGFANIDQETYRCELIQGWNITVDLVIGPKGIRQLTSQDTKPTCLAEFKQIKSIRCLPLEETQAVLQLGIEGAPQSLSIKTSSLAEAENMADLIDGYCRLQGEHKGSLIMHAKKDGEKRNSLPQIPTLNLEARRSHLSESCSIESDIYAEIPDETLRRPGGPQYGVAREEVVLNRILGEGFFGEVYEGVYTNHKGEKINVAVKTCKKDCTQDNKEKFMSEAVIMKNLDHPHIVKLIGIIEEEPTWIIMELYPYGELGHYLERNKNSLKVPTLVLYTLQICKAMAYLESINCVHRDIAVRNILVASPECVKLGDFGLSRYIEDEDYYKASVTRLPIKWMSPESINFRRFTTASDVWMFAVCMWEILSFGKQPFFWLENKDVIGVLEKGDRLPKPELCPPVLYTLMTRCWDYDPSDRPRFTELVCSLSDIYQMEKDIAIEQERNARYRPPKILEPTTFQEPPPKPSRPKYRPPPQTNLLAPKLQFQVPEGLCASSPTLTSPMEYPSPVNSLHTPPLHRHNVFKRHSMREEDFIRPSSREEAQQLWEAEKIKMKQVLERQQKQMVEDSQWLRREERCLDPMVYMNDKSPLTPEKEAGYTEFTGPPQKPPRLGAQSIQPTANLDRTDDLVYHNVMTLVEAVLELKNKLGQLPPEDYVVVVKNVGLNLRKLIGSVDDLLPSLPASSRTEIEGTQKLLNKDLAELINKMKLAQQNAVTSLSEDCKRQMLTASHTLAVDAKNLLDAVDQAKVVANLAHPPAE
Outline: (§2)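 MC3T3 osteoblast cells were grown with increasing inhibitor concentrations for up to 3 weeks. Alkaline phosphatase, osteocalcin and calcium were measured as osteogenic markers after three weeks in culture, and ALP was also measured at additional time points. EC50 values came from the dose-response. Culture and dosing conditions followed an earlier report.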

[4] = target: T2, Protein-tyrosine kinase 2-beta (Mus musculus, UniProt Q9QVP9); assay: as §1; format: cell-based; outline: as §2
T2 sequence (Q9QVP9 whole entry): as the sequence (Q9QVP9 whole entry, looked up) above

[5] = target: Protein-tyrosine kinase 2-beta (Mus musculus) (UniProt Q9QVP9); assay: (§3) Inhibition of mouse Pyk2 in […] cells assessed as increase in osteocalcin level; format: cell-based; outline: as §2
[6] = target: T2, Protein-tyrosine kinase 2-beta; assay: as §3; format: cell-based; outline: as §2
[7] = target: Protein-tyrosine kinase 2-beta (Mus musculus) (UniProt Q9QVP9); assay: Inhibition of mouse Pyk2 in […] cells assessed as increase in calcium level; format: cell-based; outline: as §2
[8] = target: Tyrosine-protein kinase JAK1 (Homo sapiens, UniProt P23458); assay: Inhibition of Jak1
Sequence of Tyrosine-protein kinase JAK1 (P23458 whole entry): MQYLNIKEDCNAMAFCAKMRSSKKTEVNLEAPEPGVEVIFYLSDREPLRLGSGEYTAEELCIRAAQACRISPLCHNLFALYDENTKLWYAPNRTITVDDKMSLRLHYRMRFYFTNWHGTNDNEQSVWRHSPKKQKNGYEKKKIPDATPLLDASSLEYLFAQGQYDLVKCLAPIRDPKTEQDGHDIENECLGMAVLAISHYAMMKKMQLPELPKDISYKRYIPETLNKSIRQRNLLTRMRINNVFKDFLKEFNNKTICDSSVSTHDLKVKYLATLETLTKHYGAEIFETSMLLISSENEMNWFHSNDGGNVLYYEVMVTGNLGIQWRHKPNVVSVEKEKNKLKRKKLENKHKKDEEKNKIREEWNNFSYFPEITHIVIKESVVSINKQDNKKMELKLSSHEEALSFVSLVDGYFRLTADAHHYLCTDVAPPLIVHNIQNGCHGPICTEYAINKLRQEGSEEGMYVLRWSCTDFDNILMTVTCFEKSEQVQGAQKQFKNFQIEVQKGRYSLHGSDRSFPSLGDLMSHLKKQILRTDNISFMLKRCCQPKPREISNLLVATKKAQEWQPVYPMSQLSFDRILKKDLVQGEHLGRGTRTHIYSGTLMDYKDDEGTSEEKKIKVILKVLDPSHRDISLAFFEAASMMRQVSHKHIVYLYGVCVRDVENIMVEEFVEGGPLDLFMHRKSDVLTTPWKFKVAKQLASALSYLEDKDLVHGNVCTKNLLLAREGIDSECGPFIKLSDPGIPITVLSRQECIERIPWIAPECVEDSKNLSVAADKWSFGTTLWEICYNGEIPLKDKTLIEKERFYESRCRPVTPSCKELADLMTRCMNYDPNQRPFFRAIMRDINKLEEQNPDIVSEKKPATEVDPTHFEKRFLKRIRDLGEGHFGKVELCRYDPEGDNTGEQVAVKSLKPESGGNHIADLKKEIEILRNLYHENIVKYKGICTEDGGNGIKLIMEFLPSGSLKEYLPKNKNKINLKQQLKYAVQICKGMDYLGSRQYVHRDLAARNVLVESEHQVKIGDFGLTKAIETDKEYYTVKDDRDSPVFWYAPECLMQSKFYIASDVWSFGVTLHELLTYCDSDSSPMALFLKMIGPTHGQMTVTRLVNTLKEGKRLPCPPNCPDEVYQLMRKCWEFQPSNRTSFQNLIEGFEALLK

[9] = target: Tyrosine-protein kinase JAK2 (Homo sapiens, UniProt O60674); assay: Inhibition of Jak2
[10] = target: T3, Tyrosine-protein kinase JAK3 (Homo sapiens, UniProt P52333); assay: Inhibition of Jak3
T3 sequence (P52333 whole entry): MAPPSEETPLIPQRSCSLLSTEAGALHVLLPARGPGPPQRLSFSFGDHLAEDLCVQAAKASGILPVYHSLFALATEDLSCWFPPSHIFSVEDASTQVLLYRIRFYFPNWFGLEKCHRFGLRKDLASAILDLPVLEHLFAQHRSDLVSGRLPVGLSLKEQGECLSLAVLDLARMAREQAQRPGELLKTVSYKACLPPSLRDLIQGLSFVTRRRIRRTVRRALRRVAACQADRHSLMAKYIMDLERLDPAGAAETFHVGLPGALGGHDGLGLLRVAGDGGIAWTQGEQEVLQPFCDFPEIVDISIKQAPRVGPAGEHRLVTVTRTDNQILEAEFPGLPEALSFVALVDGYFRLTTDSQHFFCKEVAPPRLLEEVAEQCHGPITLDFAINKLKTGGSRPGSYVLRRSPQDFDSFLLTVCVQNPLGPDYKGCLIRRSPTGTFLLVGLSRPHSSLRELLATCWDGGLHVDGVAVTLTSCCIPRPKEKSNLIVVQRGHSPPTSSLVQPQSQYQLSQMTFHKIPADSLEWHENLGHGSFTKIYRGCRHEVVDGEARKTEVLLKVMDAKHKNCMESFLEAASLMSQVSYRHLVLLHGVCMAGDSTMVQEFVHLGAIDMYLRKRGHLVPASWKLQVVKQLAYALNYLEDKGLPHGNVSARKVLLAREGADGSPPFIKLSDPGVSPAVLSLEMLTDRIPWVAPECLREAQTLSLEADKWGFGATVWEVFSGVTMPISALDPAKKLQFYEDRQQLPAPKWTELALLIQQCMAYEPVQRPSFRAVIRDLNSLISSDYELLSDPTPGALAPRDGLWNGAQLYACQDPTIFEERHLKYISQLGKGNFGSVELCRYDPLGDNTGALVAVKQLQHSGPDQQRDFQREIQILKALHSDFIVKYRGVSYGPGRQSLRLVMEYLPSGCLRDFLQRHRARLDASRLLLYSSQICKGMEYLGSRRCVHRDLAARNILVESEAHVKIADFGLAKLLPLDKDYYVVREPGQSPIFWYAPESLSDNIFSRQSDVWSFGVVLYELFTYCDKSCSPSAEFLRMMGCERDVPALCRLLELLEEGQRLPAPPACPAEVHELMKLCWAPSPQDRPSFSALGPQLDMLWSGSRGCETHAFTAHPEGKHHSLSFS

[11] = target: T4, Eukaryotic translation initiation factor 2-alpha kinase 3 (Homo sapiens, UniProt Q9NZJ5); assay: Inhibition of PEK
T4 sequence (Q9NZJ5 whole entry): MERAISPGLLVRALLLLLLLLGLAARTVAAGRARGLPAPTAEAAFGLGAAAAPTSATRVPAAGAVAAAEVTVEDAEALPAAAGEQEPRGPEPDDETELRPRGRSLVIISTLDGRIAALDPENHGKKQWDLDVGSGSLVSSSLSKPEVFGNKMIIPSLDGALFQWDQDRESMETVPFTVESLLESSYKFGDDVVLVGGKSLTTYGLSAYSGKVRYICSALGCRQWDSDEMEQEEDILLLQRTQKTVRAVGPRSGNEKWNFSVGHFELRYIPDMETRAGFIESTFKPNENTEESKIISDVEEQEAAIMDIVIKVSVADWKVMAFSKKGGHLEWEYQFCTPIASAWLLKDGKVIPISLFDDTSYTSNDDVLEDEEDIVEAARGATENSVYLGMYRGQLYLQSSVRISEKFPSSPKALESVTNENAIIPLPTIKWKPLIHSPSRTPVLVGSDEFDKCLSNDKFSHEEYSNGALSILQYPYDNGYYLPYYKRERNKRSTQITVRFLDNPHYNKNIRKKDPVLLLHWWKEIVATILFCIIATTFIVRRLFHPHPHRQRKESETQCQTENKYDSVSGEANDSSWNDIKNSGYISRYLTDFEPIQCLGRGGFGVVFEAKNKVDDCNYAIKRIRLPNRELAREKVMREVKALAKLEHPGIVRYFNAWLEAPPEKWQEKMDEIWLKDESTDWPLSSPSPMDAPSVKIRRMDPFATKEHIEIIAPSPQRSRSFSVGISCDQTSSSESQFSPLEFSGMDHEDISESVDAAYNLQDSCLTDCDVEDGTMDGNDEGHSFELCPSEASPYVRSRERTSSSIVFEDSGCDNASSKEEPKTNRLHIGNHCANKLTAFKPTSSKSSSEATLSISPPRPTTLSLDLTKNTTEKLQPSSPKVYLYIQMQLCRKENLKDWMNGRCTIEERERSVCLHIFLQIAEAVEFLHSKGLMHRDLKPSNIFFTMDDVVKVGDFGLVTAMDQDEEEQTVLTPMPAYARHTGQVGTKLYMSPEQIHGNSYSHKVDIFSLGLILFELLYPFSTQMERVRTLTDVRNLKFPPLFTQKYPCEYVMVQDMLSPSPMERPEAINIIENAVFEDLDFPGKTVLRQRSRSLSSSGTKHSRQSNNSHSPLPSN

[12] = target: Non-receptor tyrosine-protein kinase TYK2 (Homo sapiens, UniProt P29597); assay: Inhibition of TYK2
[13] = target: Interferon-induced, double-stranded RNA-activated protein kinase (Homo sapiens, UniProt P19525); assay: Inhibition of PKR
Sequence of Interferon-induced, double-stranded RNA-activated protein kinase (P19525 whole entry): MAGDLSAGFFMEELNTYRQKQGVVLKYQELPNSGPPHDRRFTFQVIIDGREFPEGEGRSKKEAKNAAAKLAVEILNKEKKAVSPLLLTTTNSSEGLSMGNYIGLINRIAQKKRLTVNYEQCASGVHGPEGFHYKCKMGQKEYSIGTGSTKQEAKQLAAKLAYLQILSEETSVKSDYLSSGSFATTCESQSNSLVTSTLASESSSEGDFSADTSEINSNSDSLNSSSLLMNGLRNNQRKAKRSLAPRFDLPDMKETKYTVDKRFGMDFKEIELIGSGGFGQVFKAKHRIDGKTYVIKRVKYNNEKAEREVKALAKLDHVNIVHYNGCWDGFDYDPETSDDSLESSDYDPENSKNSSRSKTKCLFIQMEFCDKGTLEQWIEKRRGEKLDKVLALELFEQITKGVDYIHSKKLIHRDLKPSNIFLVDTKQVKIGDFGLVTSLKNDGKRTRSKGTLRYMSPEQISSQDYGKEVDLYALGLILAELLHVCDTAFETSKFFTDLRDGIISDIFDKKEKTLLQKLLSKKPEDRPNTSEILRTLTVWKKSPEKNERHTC

[14] = Inhibition of Aurora 2

Sequence of Focal adhesion kinase 1 (Q05397 whole entry): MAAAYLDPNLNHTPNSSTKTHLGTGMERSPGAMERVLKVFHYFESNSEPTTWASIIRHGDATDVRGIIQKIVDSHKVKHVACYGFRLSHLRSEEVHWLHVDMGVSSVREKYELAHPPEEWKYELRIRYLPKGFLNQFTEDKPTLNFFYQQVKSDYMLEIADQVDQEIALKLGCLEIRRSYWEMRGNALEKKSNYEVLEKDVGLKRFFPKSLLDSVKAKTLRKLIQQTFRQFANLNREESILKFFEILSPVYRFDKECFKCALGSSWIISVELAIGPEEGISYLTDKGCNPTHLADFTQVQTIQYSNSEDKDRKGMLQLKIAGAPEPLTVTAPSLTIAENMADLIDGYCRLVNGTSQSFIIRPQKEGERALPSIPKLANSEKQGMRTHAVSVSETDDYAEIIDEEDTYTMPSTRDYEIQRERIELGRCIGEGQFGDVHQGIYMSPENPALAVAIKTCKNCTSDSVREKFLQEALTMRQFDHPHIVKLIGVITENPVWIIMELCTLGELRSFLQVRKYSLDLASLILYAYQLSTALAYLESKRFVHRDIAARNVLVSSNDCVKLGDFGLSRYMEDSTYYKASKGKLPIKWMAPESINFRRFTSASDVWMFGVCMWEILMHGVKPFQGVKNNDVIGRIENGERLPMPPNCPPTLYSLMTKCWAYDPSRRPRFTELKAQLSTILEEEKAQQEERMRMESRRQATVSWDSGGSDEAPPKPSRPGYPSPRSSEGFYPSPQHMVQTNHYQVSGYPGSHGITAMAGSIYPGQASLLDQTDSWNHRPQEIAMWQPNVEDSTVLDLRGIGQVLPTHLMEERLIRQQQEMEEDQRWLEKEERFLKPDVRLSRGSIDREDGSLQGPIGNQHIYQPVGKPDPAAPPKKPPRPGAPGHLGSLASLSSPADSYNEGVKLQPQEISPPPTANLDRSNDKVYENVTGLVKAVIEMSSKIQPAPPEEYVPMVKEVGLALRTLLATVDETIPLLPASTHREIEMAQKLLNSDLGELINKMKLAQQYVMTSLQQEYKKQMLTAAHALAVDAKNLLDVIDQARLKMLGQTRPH

SMILES: COc1cc2nccc(Oc3ccc(NC(=O)c4c(N(C)C)ccn(-c5ccccc5)c4=O)nc3)c2cc1OC
IC50 (Focal adhesion kinase 1): > 125 µM

SMILES: CNc1ccn(-c2ccccc2)c(=O)c1C(=O)Nc1ccc(Oc2ccnc3cc(OC)c(OC)cc23)cn1
IC50 [1]: 0.035 µM
IC50 (Focal adhesion kinase 1): 17 µM
IC50 [2]: 0.11 µM
Activity [3]: Dose-dependent effect
EC50 [4]: 0.01 µM
Activity [5]: Dose-dependent effect
EC50 [6]: 0.01 µM
Activity [7]: Dose-dependent effect
IC50 [8]: > 1 µM
IC50 [9]: > 1 µM
IC50 [10]: > 1 µM
IC50 [11]: > 1 µM
IC50 [12]: > 1 µM
IC50 [13]: > 1 µM
IC50 [14]: > 1 µM

SMILES: COc1cc2nccc(Oc3ccc(NC(=O)c4c(N5CCN(C)CC5)ccn(-c5ccccc5)c4=O)nc3)c2cc1OC
IC50 (Focal adhesion kinase 1): > 125 µM

SMILES: CNc1ccn(Cc2ccccc2)c(=O)c1C(=O)Nc1ccc(Oc2ccnc3cc(OC)c(OC)cc23)cn1
IC50 (Focal adhesion kinase 1): > 125 µM

Results, then the molecule that gave them:

IC50 (Focal adhesion kinase 1): > 125 µM
SMILES: COCCNc1ccn(-c2ccccc2)c(=O)c1C(=O)Nc1ccc(Oc2ccnc3cc(OC)ccc23)cn1

IC50 (Focal adhesion kinase 1): > 125 µM
SMILES: COc1cc2nccc(Oc3ccc(NC(=O)c4cc(-c5cccnc5)cn(-c5ccccc5)c4=O)nc3)c2cc1OC

IC50 (Focal adhesion kinase 1): > 125 µM
Activity [3]: Dose-dependent effect
EC50 [4]: 0.01 µM
Activity [5]: Dose-dependent effect
EC50 [6]: 0.01 µM
Activity [7]: Dose-dependent effect
SMILES: COc1cc2nccc(Oc3ccc(NC(=O)c4cc(-c5cccs5)cn(-c5ccccc5)c4=O)nc3)c2cc1OC

IC50 (Focal adhesion kinase 1): > 125 µM
SMILES: COc1ccc2c(Oc3ccc(NC(=O)c4cc(-c5cnccn5)cn(-c5ccccc5)c4=O)nc3)ccnc2c1

IC50 (Focal adhesion kinase 1): > 125 µM
SMILES: COc1ccc2c(Oc3ccc(NC(=O)c4cc(-c5cccnc5)cn(-c5ccccc5)c4=O)nc3)ccnc2c1
